Published values from different studies.
Lines come from different studies, so protocols differ.
Effect on: cell growth or viability

Compound	cell line	method	time	CC50 [µM]
Clc1ccc(CCC(Cn2ccnc2)Sc2c(Cl)cccc2Cl)cc1 (stereo not drawn)	Vero	WST-1	18 h	34.9
COc1cc(Nc2ccnc3ccc(Br)cc23)cc(OC)c1OC	Vero	resazurin	–	28.6
O=C(Nc1ncc([N+](=O)[O-])s1)c1cc(Cl)ccc1Cl	BHK-21	MTT	–	> 100
C[C@H]1[C@H](OC(=O)CCC(=O)O)O[C@@H]2O[C@@]3(C)CC[C@H]4[C@H](C)CC[C@@H]1[C@@]24OO3	Vero	WST-1	18 h	29.2
OCCCCCCC1COOC2(CCCCCCCCCCC2)OOC1	BHK-21	WST-1	72 h	3.4
O=C(Nc1ncc([N+](=O)[O-])s1)c1ccco1	BHK-21	MTT	–	> 10
CC(=O)c1cccc(NC(=O)C(=O)[C@H](CC(C)C)NC(=O)[C@H](CC(C)C)NC(=O)[C@H](CC(C)C)NC(=O)OCc2ccccc2)c1	Vero	ATP luminescence	48 h	17.7
Nc1ccc(-c2ccc(Nc3cc(S(=O)(=O)O)c(N)c4c3C(=O)c3ccccc3C4=O)cc2)c(S(=O)(=O)O)c1	BHK-21	MTT	42 h	177
O=C(NCc1ccc(Cl)cc1)C1CC1c1ccccc1 (stereo not drawn)	BHK-21	MTT	–	> 100
Cc1cc(C)cc([C@@H]2C[C@H]2C(=O)NC(C(=O)NC2CC2)c2ccc(C)c(C)c2)c1 (stereo partly drawn)	BHK-21	MTT	24 h	~10
C=CC(=O)Nc1cccc(-c2snc3cc(-c4ccc(N)c(OC)c4)cnc23)c1	Vero	resazurin	–	21
Cc1cc(N)c2cc(NC(=O)Nc3ccc4nc(C)cc(N)c4c3)ccc2n1	BHK-21	MTT	42 h	49
